Experiment [1] deals with HCT-116. The experiment in a line: Effect on sphingolipidome in human HCT116 cells assessed as reduction in C24-ceramide per 10^6 cells at 10 uM after 14 hrs by UPLC-TOF analysis relative to control. Type of experiment: functional, cell-based. In short, it runs like this: (§1)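 Cells incubated with compound at 10 µM, 24 h (A549) or 14 h (HCT116); lipids then extracted and profiled. Long-chain bases and phosphates were read by LC-MS/MS (positive electrospray, selected reaction monitoring, C17-dihydrosphingosine and C17-dihydrosphingosine-1-phosphate transitions monitored). Amounts expressed as pmol per 10⁶ cells. Mean ± SD of triplicates; unpaired two-tailed t-test versus control.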

Experiment [2] has as its system HCT-116. The experiment in a line: Induction of apoptosis in human HCT116 cells at 15 uM after 14 hrs by Annexin V-propidium iodide staining based flow cytometry. The class given is functional, cell-based. The procedure, abridged: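 HCT116 (clone 40–16) in low-glucose DMEM with 10% FBS and 1% penicillin–streptomycin, seeded 2.5×10⁵ cells/mL. After 24 h, medium replaced with compound-containing medium; ethanol vehicle to controls. After incubation, cells PBS-washed, trypsinized, stained with Annexin V and propidium iodide, analysed by flow cytometry. Mean ± SD, 3 experiments in triplicate.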
A general note: In flow cytometry, cells or beads pass a laser one at a time.

Experiment [3] has as its system HCT-116. The experiment in a line: Effect on sphingolipidome in human HCT116 cells assessed as increase in glucosyldihydroceramides per 10^6 cells at 10 uM after 14 hrs by UPLC-TOF analysis relative to control. The class given is functional, cell-based. The procedure, abridged: as §1
Experiment [4] concerns the target T1, Sphingolipid delta(4)-desaturase DES1 (Homo sapiens) (UniProt O15121).
T1 sequence (whole entry): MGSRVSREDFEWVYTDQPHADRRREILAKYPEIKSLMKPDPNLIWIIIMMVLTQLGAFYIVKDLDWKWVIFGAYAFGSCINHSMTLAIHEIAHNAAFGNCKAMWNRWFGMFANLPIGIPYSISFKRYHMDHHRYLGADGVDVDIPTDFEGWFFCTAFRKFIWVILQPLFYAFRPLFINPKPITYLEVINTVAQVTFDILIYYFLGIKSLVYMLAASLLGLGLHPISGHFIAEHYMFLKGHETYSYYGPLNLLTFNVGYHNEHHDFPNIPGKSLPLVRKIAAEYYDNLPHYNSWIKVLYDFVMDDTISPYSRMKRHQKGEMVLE
The experiment in a line: Inhibition of Des1 in human HCT116 cells assessed as formation of CerC6NBD from dhCerC6NBD at =>100 uM after 4 hrs by HPLC-FD analysis. Type of experiment: cell-based. Conditions: HCT-116. In short, it runs like this:
(§2)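 Des1 activity in A549 and HCT116 cells: intact cells seeded 2×10⁵/well and incubated 4 h with dhCerC6NBD and compound. Dose–response used cell lysates incubated 4 h with 10 µM dhCerC6NBD plus graded compound. CerC6NBD measured by HPLC with fluorescence detection. IC50 from sigmoidal variable-slope regression; mean ± SD, three experiments in triplicate.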

Experiment [5] concerns HCT-116. The experiment in a line: Induction of […] in human HCT116 cells at 20 uM after 14 hrs by Annexin V-propidium iodide staining based flow cytometry. The class given is functional.
Experiment [6] concerns the target T1, Sphingolipid delta(4)-desaturase DES1 (Homo sapiens). The experiment in a line: Inhibition of Des1 in human A549 cells assessed as formation of CerC6NBD from dhCerC6NBD at =>100 uM after 4 hrs by HPLC-FD analysis. The class given is cell-based. In short, it runs like this:
as §2

Experiment [7] relates to HCT-116. The experiment in a line: Effect on sphingolipidome in human HCT116 cells assessed as increase in dihydrosphingomyelins per 10^6 cells at 10 uM after 14 hrs by UPLC-TOF analysis relative to control. Type of experiment: functional, cell-based. The procedure, abridged: as §1
For experiment [8], the system named is HCT-116. The experiment in a line: Effect on sphingolipidome in human HCT116 cells assessed as increase in C18-ceramide per 10^6 cells at 10 uM after 14 hrs by UPLC-TOF analysis relative to control (reference value: 3.9 +/- 0.3 pmol/10^6 cells). The class given is functional. In short, it runs like this: as §1
For experiment [9], the target named is T2, Lysosomal acid glucosylceramidase (Homo sapiens) (UniProt P04062).
T2 sequence (whole entry): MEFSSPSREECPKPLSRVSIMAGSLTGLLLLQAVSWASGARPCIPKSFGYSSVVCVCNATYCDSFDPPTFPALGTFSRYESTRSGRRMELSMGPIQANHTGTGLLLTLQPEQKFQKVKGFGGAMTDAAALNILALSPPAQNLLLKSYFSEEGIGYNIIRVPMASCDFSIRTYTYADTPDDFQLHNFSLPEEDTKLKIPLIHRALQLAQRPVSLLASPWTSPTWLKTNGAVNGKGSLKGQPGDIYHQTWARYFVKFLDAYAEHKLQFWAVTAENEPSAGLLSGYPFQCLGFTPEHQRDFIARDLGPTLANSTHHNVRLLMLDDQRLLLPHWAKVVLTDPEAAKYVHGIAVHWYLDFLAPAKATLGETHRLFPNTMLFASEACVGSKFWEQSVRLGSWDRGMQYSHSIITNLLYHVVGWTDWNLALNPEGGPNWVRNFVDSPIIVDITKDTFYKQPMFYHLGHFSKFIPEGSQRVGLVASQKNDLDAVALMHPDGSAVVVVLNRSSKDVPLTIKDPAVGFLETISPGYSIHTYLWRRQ
The experiment in a line: Inhibition of human glucocerebrosidase using 4-methylumbelliferyl beta-D-glucoside as substrate at 100 uM preincubated prior substrate addition measured after 45 mins by spectrophotometry.

Experiment [10] deals with A549. The experiment in a line: Effect on sphingolipidome in human A549 cells assessed as increase in dihydroceramide per 10^6 cells at 10 uM after 24 hrs by UPLC-TOF analysis relative to control. The class given is functional. In short, it runs like this: as §1
The subject of experiment [11] is HCT-116. The experiment in a line: Effect on sphingolipidome in human HCT116 cells assessed as dihydrosphingosine-1-phosphate level per 10^6 cells at 10 uM after 14 hrs […] relative to control. The class given is functional, cell-based.
Experiment [12] concerns HCT-116. The experiment in a line: Effect on sphingolipidome in human HCT116 cells assessed as reduction in glucosylceramides per 10^6 cells at 10 uM after 14 hrs by UPLC-TOF analysis relative to control. The class given is functional, cell-based. The procedure, abridged:
as §1

Experiment [13] concerns A549. The experiment in a line: Effect on sphingolipidome in human A549 cells assessed as increase in C18-ceramide per 10^6 cells at 10 uM after 24 hrs by UPLC-TOF analysis (reference value: 4.8 +/- 0.5 pmol/10^6 cells). The class given is functional. The procedure, abridged:
as §1

In experiment [14] the test system is HCT-116. The experiment in a line: Effect on sphingolipidome in human HCT116 cells assessed as reduction in sphingomyelins per 10^6 cells at 10 uM after 14 hrs by UPLC-TOF analysis relative to control. Type of experiment: functional, cell-based. The procedure, abridged:
as §1

In experiment [15] the test system is HCT-116. The experiment in a line: Effect on sphingolipidome in human HCT116 cells assessed as reduction in C16-sphingomyelin per 10^6 cells at 10 uM after 14 hrs by UPLC-TOF analysis relative to control. The class given is functional, cell-based. In short, it runs like this: as §1
Experiment [16] relates to HCT-116. The experiment in a line: Effect on sphingolipidome in human HCT116 cells assessed as increase in dihydroceramide per 10^6 cells at 10 uM after 14 hrs by UPLC-TOF analysis relative to control. Type of experiment: functional. The procedure, abridged: as §1
The test system of experiment [17] is HCT-116. The experiment in a line: Effect on sphingolipidome in human HCT116 cells assessed as sphingosine-1-phosphate level per 10^6 cells at 10 uM after 14 hrs by UPLC-TOF analysis (reference value: 1.49 +/- 0.70/10^6 cells). Type of experiment: functional. In short, it runs like this: as §1
Experiment [18] has as its target Neutral ceramidase (Homo sapiens) (UniProt Q9NR71). The experiment in a line: Inhibition of nCDase in Moh.pAS cells using CerC12NBD as substrate after 1 hr by HPLC-FD analysis. Type of experiment: cell-based. The procedure, abridged:
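Moh. pAS cells transfected to overexpress neutral ceramidase. Lysates (sonicated in 1 mM Tris–HCl, 0.1 mM EDTA, pH 7.5) incubated 1 h, 37 °C, with 5 µM CerC12NBD in 25 mM Tris–HCl pH 7.5, 1% sodium cholate, ±50 µM compound. Intact cells treated 4 h with 50 µM compound before lysis and assay. Read-out HPLC-fluorescence.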

Consider three compounds from ChEMBL document CHEMBL2021903, “3-Deoxy-3,4-dehydro analogs of XM462. Preparation and activity on sphingolipid metabolism and cell fate” (Bioorg Med Chem, 2012).

Calls of active or inactive are those of the source. The rule behind the calls is not given here.

The inhibition is the relative decrease from the control value, in per cent.

Chain of Neutral ceramidase (Homo sapiens) (Q9NR71 whole entry): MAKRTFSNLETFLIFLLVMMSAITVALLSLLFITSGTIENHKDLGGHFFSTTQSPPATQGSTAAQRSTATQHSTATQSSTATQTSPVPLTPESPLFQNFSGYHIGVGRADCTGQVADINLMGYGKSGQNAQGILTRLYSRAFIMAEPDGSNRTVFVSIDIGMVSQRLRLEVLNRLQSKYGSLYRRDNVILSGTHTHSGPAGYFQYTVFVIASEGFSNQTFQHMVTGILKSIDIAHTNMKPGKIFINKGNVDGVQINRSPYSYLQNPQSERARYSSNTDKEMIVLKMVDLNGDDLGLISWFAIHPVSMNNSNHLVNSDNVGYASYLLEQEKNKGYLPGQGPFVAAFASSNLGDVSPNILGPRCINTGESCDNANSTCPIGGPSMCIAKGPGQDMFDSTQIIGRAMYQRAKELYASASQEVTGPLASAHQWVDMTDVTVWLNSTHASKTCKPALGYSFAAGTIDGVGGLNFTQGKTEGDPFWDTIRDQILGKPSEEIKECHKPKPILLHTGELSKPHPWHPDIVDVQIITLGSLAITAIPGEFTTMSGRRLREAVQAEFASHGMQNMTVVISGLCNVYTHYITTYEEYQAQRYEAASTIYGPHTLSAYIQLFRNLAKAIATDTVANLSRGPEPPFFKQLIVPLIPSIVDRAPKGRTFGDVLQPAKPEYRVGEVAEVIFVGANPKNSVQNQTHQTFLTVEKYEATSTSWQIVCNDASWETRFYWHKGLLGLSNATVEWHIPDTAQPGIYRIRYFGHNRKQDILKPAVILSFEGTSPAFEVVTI

`CCCCCCCCCCCCCS/C=C/[C@H](CO)NC(=O)C(C)(C)C`: the outcome in the experiment with HCT-116 [1], in the experiment with HCT-116 [2], in the experiment with HCT-116 [3], with HCT-116 [7], with HCT-116 [12] and in the experiment on HCT-116 [14] was Active. In addition, the outcome with HCT-116 [15] was Active. Besides, the inhibition in experiment [4] and in [6] was 50% each time. The outcome in the experiment with HCT-116 [5] and in the experiment on HCT-116 [11] was inactive. The values for the Activity in the experiment with HCT-116 [8], in the experiment on A549 [13] and in the experiment on HCT-116 [17] were 10.8 pmol, 7 pmol and 2.17 pmol, respectively. Moreover, the inhibition entry in experiment [9] and in experiment [18] was “inactive” throughout. Moreover, the “fold change (FC)” value is recorded as 1.9 in the experiment on A549 [10] and 4.5 in the experiment on HCT-116 [16].
In the case of `CCCCCCCCCCCCCS/C=C/[C@H](CO)NC(=O)CCCCCCC`, the outcome in the experiment on HCT-116 [1], in the experiment on HCT-116 [2], in the experiment on HCT-116 [3], with HCT-116 [7], in the experiment on HCT-116 [12] and with HCT-116 [14] was Active. For the same compound, the outcome with HCT-116 [15] was Active. The outcome in the experiment with HCT-116 [5] and with HCT-116 [11] was inactive. For the same compound, the results for the Activity with HCT-116 [8], in the experiment with A549 [13] and in the experiment on HCT-116 [17] were 16 pmol, 11.5 pmol and 1.25 pmol, respectively. Also, the inhibition entry in experiment [9] and in experiment [18] was “inactive” in each case. The figures for the “fold change (FC)” value with A549 [10] and with HCT-116 [16] were 3.5 and 8.5, respectively.
Turning to `CCCCCCCCCCCCCS/C=C/[C@H](CO)NC(=O)c1ccc(C(C)(C)C)cc1`, the inhibition in [4] and in [6] was 50% in each case. Also, the inhibition result in experiment [9] and in [18] was “inactive” throughout.
